From ChEMBL document CHEMBL1157310, “Cytotoxic oxylipins from a marine sponge Topsentia sp” (2006) come the findings set out here.

Values after ≈ are worked out from the molar mass of the structure shown.

Common to all, as to format: functional
Conditions in all cases: read-out: ED50 (the source's name)

For one experiment, the system named is SK-MEL-2. The experiment can be described thus: Cytotoxicity against human SK-MEL-2 cells. In short, it runs like this:
(§1)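 Human tumour cell lines of stated origin: SK-MEL-2 from skin cancer, XF498 from CNS cancer, HCT 15 from colon cancer.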

The next experiment has as its system HCT-15. The experiment can be described thus: Cytotoxicity against human HCT15 cells. The procedure, abridged: as §1
A further experiment deals with XF498. The experiment is described as follows: Cytotoxicity against human XF498 cells. In short, it runs like this:
as §1

The next experiment deals with A549. The experiment is described as follows: Cytotoxicity against human A549 cells.
A further experiment concerns SK-OV-3. The experiment can be described thus: Cytotoxicity against human SK-OV-3 cells.

As for `COc1cccc2c1C(=O)c1c(O)c3c(c(O)c1C2=O)C[C@@](O)(C(=O)CO)C[C@@H]3O[C@H]1C[C@H](N)[C@H](O)[C@H](C)O1` [DOXORUBICIN], the EC50 in the experiment with SK-MEL-2 was found to be 0.04 µg/mL (≈ 0.0736 µM); with HCT-15, 0.06 µg/mL (≈ 0.11 µM); with XF498, 0.06 µg/mL (≈ 0.11 µM); in the experiment with A549, 0.04 µg/mL (≈ 0.0736 µM); with SK-OV-3 it was 0.13 µg/mL (≈ 0.239 µM).
